The record followed here is ChEMBL document CHEMBL4513216, “Probing the Open Global Health Chemical Diversity Library for Multistage-Active Starting Points for Next-Generation Antimalarials” (ACS Infect Dis, 2020).

The nature of the series: Toxicity liver stage against HepG2, at 10uM. The following applies: human, HepG2-A16-CD81EGFP cells; read-out: INHIBITION
The arrangement: test concentration 10 uM, cell line HepG2-A16-CD81EGFP. Format: cell-based. The gist of the method:
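Uninfected HepG2-A16-CD81EGFP cells, 3 × 10^3 per well, 1536-well, plated on prespotted compound at 10 μM final, parasite-free screening media added to match infected plates; puromycin 10 μM positive, DMSO 0.5% negative; run in parallel with 48 h PbLuc assay at 37 °C, 5% CO2; viability by CellTiter-Glo luminescence, normalized to controls.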
Take `O=C(NC1CCCC1)O[C@H]1COCCN(c2nc3ccccc3o2)C1`: the cytotoxicity at 10 µM is -3.51%.

On to `FC(F)(F)c1ccc2[nH]c([C@H]3CCNC3)nc2c1`, for which the cytotoxicity at 10 µM was 2.91%.

Regarding `Cc1cncc(Oc2ccc(CO)cc2)n1`, the cytotoxicity at 10 µM worked out at 5.81%.

Turning to `O=S(=O)(c1ccccc1)N1C[C@@H]2COC[C@]2(COCC2CC2)C1`, the cytotoxicity at 10 µM was 10.2%.

Regarding `CC(C)CNC(=O)N1CCOC2(CCNCC2)C1`, the cytotoxicity at 10 µM worked out at 9.28%.

Turning to `CS(=O)(=O)NCC1OCCc2cn(CC3CC3)nc21` (configuration not stated), the cytotoxicity at 10 µM came out at 8.19%.

On to `Cc1sc(CN)nc1-c1ccc(Cl)cc1Cl`, for which the cytotoxicity at 10 µM was -1.14%.

As to `Cc1c(C)n(Cc2ccncc2)c2nc3c(c(N)c12)CCCC3`, the cytotoxicity at 10 µM turned out to be 1.4%.

Take `CC(C)C(=O)Nc1cc(C(=O)NC2CC(C)(C)NC(C)(C)C2)nn1C`: the cytotoxicity at 10 µM was -7.04%.

For `CSc1cccc(NC(C)C(=O)Nc2nccs2)c1` (configuration not stated), the cytotoxicity at 10 µM was found to be 3.05%.

On to `CCc1cc(=O)n(CC(=O)N2CCCCC2)c(-c2cccc(F)c2)n1`, for which the cytotoxicity at 10 µM came to 11.4%.

With `Cn1cc(-c2cc(-c3cnn(C)c3)n(CC(=O)NC3CC3)n2)cn1`, the cytotoxicity at 10 µM is 2.94%.

In the case of `CCn1ccc(-c2cc(C(=O)O)n3ncc(Cl)c3n2)n1`, the cytotoxicity at 10 µM is -3.05%.

Consider `CN1C(=O)CC[C@@H]2N(C(=O)CCc3cccnc3)CCCC[C@@]21C`, for which the cytotoxicity at 10 µM was 3.82%.

Take `Cc1ccc(CN2CCc3c(nc4cc(C5CC5)nn4c3O)C2)s1`: the cytotoxicity at 10 µM was -3.69%.

Turning to `CS(=O)(=O)N1CCCC(c2cncc(Nc3ccccn3)n2)C1` (configuration not stated), the cytotoxicity at 10 µM turned out to be 0.609%.

As for `CC(=O)N1CCCC(Cc2cncc(Br)c2)C1` (configuration not stated), the cytotoxicity at 10 µM was -9.02%.

As to `C[C@]1(O)CCN(Cc2cccnc2)C[C@@H]1Oc1cccc(F)c1`, the cytotoxicity at 10 µM was -8.22%.

With `CCCC(=O)N1CCc2nc3cc(OC)c(OC)cc3c(=O)n2CC1`, the cytotoxicity at 10 µM is -13.2%.

In the case of `O=C(NC1CCCCC1)N1CCn2c(nnc2C2CCCN2)C1` (configuration not stated), the cytotoxicity at 10 µM turned out to be 0.336%.

On to `O=C1CC2(CCN(C(=O)c3ccccc3)C2)Nc2ccccc2N1` (configuration not stated), for which the cytotoxicity at 10 µM turned out to be 9.98%.

Consider `CN1Cc2ccccc2NC(=O)C12CCNC2` (configuration not stated), for which the cytotoxicity at 10 µM worked out at 6.75%.

Turning to `CCN(CC)C(=O)CSc1ncc[nH]1`, the cytotoxicity at 10 µM is -9.94%.

Take `Cc1ccc(-c2nc(CC(=O)NCC3CCCOC3)cs2)o1` (configuration not stated): the cytotoxicity at 10 µM was -48%.

Turning to `CC(C)C(C(=O)O)c1cccc(Cl)c1` (configuration not stated), the cytotoxicity at 10 µM was -12.8%.

On to `CNS(=O)(=O)c1cc(C(=O)N2CCCCCC2CC(C)C)co1` (configuration not stated), for which the cytotoxicity at 10 µM was determined as 11.2%.

Consider `O=C(NCC1SCCc2ccccc21)c1cscn1` (configuration not stated), for which the cytotoxicity at 10 µM was -1.88%.

For the compound `Cc1nc(CC(=O)N2c3ccccc3OCC2C)cs1` (configuration not stated), the cytotoxicity at 10 µM is -6.53%.

Consider `Cc1cnn(C2CN(c3nc(-c4ccncc4)nc4c3CCC4)C2)c1`, for which the cytotoxicity at 10 µM was -46%.

For `Cn1cc(C(=O)NCc2ccc(OC3CCCCC3)nc2)ccc1=O`, the cytotoxicity at 10 µM was found to be 28.8%.

In the case of `NC(=O)c1ccc(NC(=O)N2CCN(c3cccs3)CC2)c(F)c1`, the cytotoxicity at 10 µM came out at 1.97%.

Regarding `COCCOc1ncccc1CNC(=O)N1CCCCCC1`, the cytotoxicity at 10 µM was -36%.

For the compound `CN(C)CCN(Cc1cccnc1)C(=O)c1ccn(-c2ccccc2)n1`, the cytotoxicity at 10 µM came to 2.41%.

With `CN(C)C(=O)Cn1cc(C#N)c(=O)c2cc(Br)ccc21`, the cytotoxicity at 10 µM is 15.7%.

Consider `CCc1nc2n(n1)CCCC2Nc1nc(C2CC2)ns1` (configuration not stated), for which the cytotoxicity at 10 µM stood at 3.03%.

Take `Cc1ccc(N2CCCC(N(C)Cc3noc(C4CC4)n3)C2)nn1` (configuration not stated): the cytotoxicity at 10 µM was determined as 1.6%.

In the case of `Cc1cc(C)c2c(c1)C(NCc1nnc3n1CCC3)CCCO2` (configuration not stated), the cytotoxicity at 10 µM was -0.117%.

As to `O=C(c1cccnc1-n1cncn1)N1CCN(C2CCCC2)CC1`, the cytotoxicity at 10 µM was 8.7%.

`CC(C)OCCOCc1cccc(NC(=O)NCC(=O)N(C)C)c1`: the cytotoxicity at 10 µM is -5.53%.

On to `COC(C)c1noc(CN2CCCNCC2)n1` (configuration not stated), for which the cytotoxicity at 10 µM worked out at 5.6%.

Consider `Cc1ccc(C2CCCN2S(=O)(=O)N(C)Cc2cnn(C)c2)o1` (configuration not stated), for which the cytotoxicity at 10 µM came to 15.8%.

For the compound `CC(C)CN1C(=O)C2(CCCC2)NC1c1c[nH]nc1-c1cccnc1` (configuration not stated), the cytotoxicity at 10 µM was found to be 7.76%.

For the compound `CCc1nnnn1Cc1csc(N(C)C(C)=O)n1`, the cytotoxicity at 10 µM came out at 0.63%.

On to `COc1cccc2c1N(C(=O)c1ccc(C)nc1)CCC2`, for which the cytotoxicity at 10 µM is 1.36%.

As to `CN(CC(=O)N(C)C1CCCCC1)Cc1nc2ccccc2c(=O)[nH]1`, the cytotoxicity at 10 µM was found to be 2.26%.

For `Cc1nn(C)cc1C(=O)Nc1cccc(CN2CCC(CO)CC2)c1`, the cytotoxicity at 10 µM is -10.2%.

With `CC(C)c1nc(CN(C)C(=O)Cn2nc3ccccc3n2)no1`, the cytotoxicity at 10 µM amounted to 10.2%.

For the compound `CCn1ncnc1CN1CCOC(Cc2cccc3ccccc23)C1` (configuration not stated), the cytotoxicity at 10 µM was determined as 2.53%.

Consider `COc1ccc2c(c1)C(C(=O)N(C)CCc1scnc1C)CC(=O)N2` (configuration not stated), for which the cytotoxicity at 10 µM was -42.3%.

For the compound `CCC[C@H]1CN(S(=O)(=O)c2cc(C)ccc2F)C[C@@H]1N`, the cytotoxicity at 10 µM stood at 2.33%.

Turning to `CCc1c(C)nn(CCNC(=O)c2cnn[nH]2)c1C`, the cytotoxicity at 10 µM was -5.28%.

With `Cc1noc(C)c1CC(=O)N1CCCC(Cn2ccnc2C)C1` (configuration not stated), the cytotoxicity at 10 µM is -3.6%.

`Cc1nn(C)c(C)c1NC(=O)c1cccc(CN2CCS(=O)(=O)CC2)c1`: the cytotoxicity at 10 µM is -15.8%.

On to `Cc1ccccc1C(=O)NC[C@@H]1CCN(C(=O)CN2CCCC2)C[C@H]1O`, for which the cytotoxicity at 10 µM was -39.8%.

As for `O=c1cnc2ccccc2n1CCCn1cccn1`, the cytotoxicity at 10 µM was -26.4%.

As for `COc1ccc(CCC(C)Nc2cccc(SC)c2)cc1` (configuration not stated), the cytotoxicity at 10 µM is -1.11%.

Regarding `CCc1c(C)nn(CCN2CC3(CCOC3)CCC2=O)c1C` (configuration not stated), the cytotoxicity at 10 µM is 1.94%.

With `O=C(Nc1ccc(-n2cccn2)cc1)N1C[C@H](O)[C@@H](N2CCOCC2)C1`, the cytotoxicity at 10 µM was -45.9%.

Regarding `Cc1nnsc1C(=O)NCc1cccnc1N(C)Cc1ccccc1`, the cytotoxicity at 10 µM is -6.91%.

Regarding `CS(=O)(=O)N1CCOC(CNC(=O)c2cccc(C#N)c2)C1` (configuration not stated), the cytotoxicity at 10 µM was -5.69%.

Consider `CC(C)(C)c1ccc(-c2n[nH]c3c2CN(CC2CCOC2)CC3)cc1` (configuration not stated), for which the cytotoxicity at 10 µM is -40.1%.

As to `OC1(c2cn(CC3CCN(C4CCSC4)CC3)nn2)CCCC1` (configuration not stated), the cytotoxicity at 10 µM stood at 0.445%.

On to `CC(C)(C)N1CC(C(=O)N2CCN(CCc3ccccc3)CC2)CC1=O` (configuration not stated), for which the cytotoxicity at 10 µM is 23.4%.

Turning to `Cc1nnc(SCc2ccccn2)s1`, the cytotoxicity at 10 µM was -9.13%.

Consider `Cc1cc(C)n(CNc2nonc2C(N)=O)n1`, for which the cytotoxicity at 10 µM is -13%.

`O=C1CN(Cc2ccc(-c3ccccc3C(=O)O)cc2)CCN1`: the cytotoxicity at 10 µM was -1.88%.

On to `Clc1ccccc1-c1nc(CNC2CCc3ncnn3C2)co1` (configuration not stated), for which the cytotoxicity at 10 µM was -7.6%.

On to `COc1ccc(C(O)CNC(=O)NCCc2csc(C)n2)cc1` (configuration not stated), for which the cytotoxicity at 10 µM is -6.16%.

In the case of `O=C(C1CCCN1Cc1nc(-c2ccco2)no1)N1CCSCC1` (configuration not stated), the cytotoxicity at 10 µM was -5.8%.

In the case of `CCOc1cccc(CNC(=O)N2CCC(Cc3cnn(C)c3)C2)c1` (configuration not stated), the cytotoxicity at 10 µM is -3.16%.

On to `CCOc1ccccc1N1CCN(C(=O)c2cc[nH]n2)CC1`, for which the cytotoxicity at 10 µM is -11%.

With `COC(=O)C(c1cc(F)ccc1F)N(C)C(=O)c1cnc(C)cn1` (configuration not stated), the cytotoxicity at 10 µM was 0.111%.

For `Cc1nc(C)n(CC2CCCN(CCCc3ccccc3)C2)n1` (configuration not stated), the cytotoxicity at 10 µM was -6.02%.

On to `Nc1cc2c(nn1)CCN(C(=O)c1cccc3c1OCCO3)C2`, for which the cytotoxicity at 10 µM was -8.72%.

For the compound `O=C(NCCn1ccnc1)c1ccn(-c2cccc(F)c2)n1`, the cytotoxicity at 10 µM is -5.28%.

Turning to `CCN(CC1CCOC1)C(=O)Nc1ccc(N2CCCC2)nc1` (configuration not stated), the cytotoxicity at 10 µM was -7.1%.

`Cc1cc(C)n(CC2CCCN2C(=O)c2cc[nH]n2)n1` (configuration not stated): the cytotoxicity at 10 µM was -3.8%.

As to `COc1ncccc1NC(=O)NCC(O)c1ccc(F)cc1F` (configuration not stated), the cytotoxicity at 10 µM turned out to be 30.9%.

On to `O=C(CCOCc1ccccc1)N1CCCC1c1noc(C2CC2)n1` (configuration not stated), for which the cytotoxicity at 10 µM was -4.74%.

In the case of `Cc1cnn(C2CCCN(C(=O)c3cn4cccnc4n3)C2)c1` (configuration not stated), the cytotoxicity at 10 µM is -11.4%.

For `CCc1nccn1C1CCCN(C(=O)c2cnn(C)c2C2CC2)C1` (configuration not stated), the cytotoxicity at 10 µM was -12.8%.

`COc1ccc(-n2ccc(C(=O)NCCN3CCCCC3C)n2)cc1` (configuration not stated): the cytotoxicity at 10 µM is -8.43%.

On to `COCCOc1cccc(C(=O)N2CCCC(n3ccnc3C)C2)c1` (configuration not stated), for which the cytotoxicity at 10 µM was -12%.

For the compound `COc1c(C2CCCN2C(=O)c2c[nH]c3ncccc23)c(C)nn1C` (configuration not stated), the cytotoxicity at 10 µM was -6.49%.

On to `COc1ccccc1OCC(=O)NS(=O)(=O)c1ccccc1Br`, for which the cytotoxicity at 10 µM is -9.8%.

Regarding `Cc1cc(C[C@@H]2CCC[C@H]2NCc2ccccc2C)on1`, the cytotoxicity at 10 µM is -5.28%.

As for `Fc1cnc(N2C[C@@H](OCC3CCOCC3)[C@H]3OCCC[C@H]32)nc1`, the cytotoxicity at 10 µM was found to be 10.5%.

Consider `O=C(c1ccco1)N1C[C@H]2CCCN(Cc3ccoc3)[C@H]2C1`, for which the cytotoxicity at 10 µM came to 0.276%.

For the compound `CC(C)Oc1cccc(CNC(Cc2ccsc2)c2nccs2)c1` (configuration not stated), the cytotoxicity at 10 µM came to 0.732%.

In the case of `O=C(NCC1CC1)[C@@H]1CCO[C@@H]2CCN(c3ncccn3)C[C@@H]21`, the cytotoxicity at 10 µM amounted to 7.64%.

For `COc1ncc(C2(O)CCN(Cc3cccc(F)c3F)CC2)c(OC)n1`, the cytotoxicity at 10 µM was -8.33%.

In the case of `O=C(c1ccc(F)cc1)N1CCN2C[C@H](Oc3cccnc3)C[C@H]2C1`, the cytotoxicity at 10 µM is 3.77%.

As for `COc1cc(CNCC(O)c2cccc(F)c2)cc2c1OCO2` (configuration not stated), the cytotoxicity at 10 µM was -6.31%.

`CC(C)CC(=O)N1C[C@@H]2CCN(c3ncccn3)C[C@@H]2C1`: the cytotoxicity at 10 µM was -1.63%.

As to `CN(Cc1ccco1)[C@@H]1CN(Cc2nccs2)C[C@@H]2CCCO[C@@H]21`, the cytotoxicity at 10 µM stood at 6.07%.

On to `Cc1ccc(N2CCO[C@H]3CN(CC4CC4)C[C@H]32)nn1`, for which the cytotoxicity at 10 µM is -7.93%.

As to `CNC(=O)CC1CC2(CCN(CC3CC3)CC2)Oc2ccccc21` (configuration not stated), the cytotoxicity at 10 µM was -0.0368%.
